# Results reported in ChEMBL document CHEMBL2384906, “Biological activity, design, synthesis and structure activity relationship of some novel derivatives of curcumin containing sulfonamides” (Eur J Med Chem, 2013).
# Active and inactive are the calls of the source. No cut-off for these calls is given here.
# Assays:
# Salmonella typhi [1] = assay: Antimicrobial activity against Salmonella typhi ATCC 23564 after 24 hrs by broth micro serial dilution method; assay type: functional, Salmonella enterica subsp. enterica serovar Typhi; settings: Salmonella enterica, ATCC 23564, 24 h
# Aspergillus flavus [2] = assay: Antifungal activity against Aspergillus flavus MTCC 1021 after 48 hrs; assay type: functional
# QG-56 = assay: Cytotoxicity against human QG56 cells after 24 hrs by MTT assay; assay type: functional, cell-based
# Method in brief: (§1)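 The MTT assay seeded 5 × 10⁴ cells per well and grew them 24 h in RPMI 1640 with compound at 2.5–200 µM. Medium without cells was the blank and adriamycin the positive control. MTT was added for 4 h at 37 °C, formazan was solubilised, and absorbance was read at 570 nm. IC50 is the concentration that cuts viability 50% against untreated cells.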
# Aspergillus niger [3] = assay: Antifungal activity against Aspergillus niger MTCC 1108 after 48 hrs; assay type: functional; settings: MTCC 1108, 48 h
# Salmonella typhi [4] = assay: Antimicrobial activity against Salmonella typhi ATCC 23564 assessed as diameter of inhibition zone at 80 uM after 24 hrs by Kirby -Baur disc diffusion method; assay type: functional, Salmonella enterica subsp. enterica serovar Typhi; settings: Salmonella enterica, ATCC 23564, 24 h; read-out: DIZ
# Mus musculus = assay: Antiinflammatory activity in mouse assessed as inhibition of carrageenan-induced increase in paw volume at 200 mg/kg administered 1 hr prior to carrageenan challenge measured after 3 hrs relative to control; assay type: functional
# Method in brief: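 Mice were fasted 2 h and placed in groups of five. Controls received saline i.p. Phenylbutazone was given at 100 mg/kg i.p., curcumin at 200 mg/kg i.p., and derivatives at 200 mg/kg. After 1 h, 0.1 mL of 1% carrageenan in saline was injected subplantar into the right hind paw. Paw volume was followed by plethysmometer for 3 h, and % inhibition was calculated as (Vc − Vt)/Vc × 100.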
# Curvularia lunata [5] = assay: Antifungal activity against Curvularia lunata MTCC 581 assessed as zone of inhibition at 40 uM after 48 hrs by disc diffusion method; assay type: functional; settings: MTCC 581, 48 h, read-out: IZ
# Method in brief: (§2)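 Spores from 4-day potato dextrose agar cultures, suspended in sterile water at 1.5 × 10⁵ CFU/mL. 0.2 mL was spread on potato dextrose agar. 5 mm filter-paper discs soaked with test compound were laid on the lawn. Incubation was 48 h at 28 °C, then the inhibition zone was measured in mm. Fluconazole was the positive control and acetone the negative control.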
# Aspergillus flavus [6] = assay: Antifungal activity against Aspergillus flavus MTCC 1021 assessed as zone of inhibition at 80 uM after 48 hrs by disc diffusion method; assay type: functional; method in brief: as §2
# Escherichia coli [7] = assay: Antimicrobial activity against Escherichia coli ATCC 35218 assessed as diameter of inhibition zone at 40 uM after 24 hrs by Kirby -Baur disc diffusion method; assay type: functional; settings: ATCC 35218, 24 h, read-out: DIZ
# Method in brief: (§3)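 Kirby-Bauer disc diffusion was used. Acetone stocks (160 µM) were serially doubled down to 80, 40 and 20 µM. 4 µL of each went onto 5 mm sterile paper discs, which were dried 30 min at 50 °C. Inoculum was 1.5 × 10⁸ CFU/mL diluted to 3 × 10² CFU/mL, and 50 µL was spread on Mueller-Hinton agar. After 24 h at 37 °C the inhibition-zone diameter was measured. Ciprofloxacin served as positive control.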
# Staphylococcus aureus [8] = assay: Antimicrobial activity against Staphylococcus aureus ATCC 11632 assessed as diameter of inhibition zone at 40 uM after 24 hrs by Kirby -Baur disc diffusion method; assay type: functional; settings: ATCC 11632, 24 h, read-out: DIZ; method in brief: as §3
# Pseudomonas aeruginosa [9] = assay: Antimicrobial activity against Pseudomonas aeruginosa ATCC 15499 assessed as diameter of inhibition zone at 20 uM after 24 hrs by Kirby -Baur disc diffusion method; assay type: functional; method in brief: as §3
# Aspergillus niger [10] = assay: Antifungal activity against Aspergillus niger MTCC 1108 assessed as zone of inhibition at 20 uM after 48 hrs by disc diffusion method; assay type: functional; method in brief: as §2
# Escherichia coli [11] = assay: Antimicrobial activity against Escherichia coli ATCC 35218 after 24 hrs by broth micro serial dilution method; assay type: functional; settings: ATCC 35218, 24 h
# Method in brief: (§4)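 This was broth microdilution in autoclaved Mueller-Hinton broth. 150 µL of compound per well was serially diluted […], and 50 µL of test organism was added. Plates were incubated 24 h at 37 °C and optical density was read.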
# Pseudomonas aeruginosa [12] = assay: Antimicrobial activity against Pseudomonas aeruginosa ATCC 15499 assessed as diameter of inhibition zone at 40 uM after 24 hrs by Kirby -Baur disc diffusion method; assay type: functional; method in brief: as §3
# Trichoderma viride [13] = assay: Antifungal activity against Trichoderma viride MTCC 1107 assessed as zone of inhibition at 20 uM after 48 hrs by disc diffusion method; assay type: functional; method in brief: as §2
# Bacillus cereus [14] = assay: Antimicrobial activity against Bacillus cereus MTCC 7350 assessed as diameter of inhibition zone at 20 uM after 24 hrs by Kirby -Baur disc diffusion method; assay type: functional; method in brief: as §3
# Bacillus cereus [15] = assay: Antimicrobial activity against Bacillus cereus MTCC 7350 assessed as diameter of inhibition zone at 40 uM after 24 hrs by Kirby -Baur disc diffusion method; assay type: functional; method in brief: as §3
# Trichoderma viride [16] = assay: Antifungal activity against Trichoderma viride MTCC 1107 assessed as zone of inhibition at 80 uM after 48 hrs by disc diffusion method; assay type: functional; settings: MTCC 1107, 48 h, read-out: IZ; method in brief: as §2
# HeLa = assay: Cytotoxicity against human HeLa cells after 24 hrs by MTT assay; assay type: functional, cell-based; method in brief: as §1
# Bacillus cereus [17] = assay: Antimicrobial activity against Bacillus cereus MTCC 7350 after 24 hrs by broth micro serial dilution method; assay type: functional; settings: MTCC 7350, 24 h; method in brief: as §4
# Pseudomonas aeruginosa [18] = assay: Antimicrobial activity against Pseudomonas aeruginosa ATCC 15499 assessed as diameter of inhibition zone at 80 uM after 24 hrs by Kirby -Baur disc diffusion method; assay type: functional; settings: ATCC 15499, 24 h, read-out: DIZ; method in brief: as §3
# Staphylococcus aureus [19] = assay: Antimicrobial activity against Staphylococcus aureus ATCC 11632 assessed as diameter of inhibition zone at 20 uM after 24 hrs by Kirby -Baur disc diffusion method; assay type: functional; settings: ATCC 11632, 24 h, read-out: DIZ; method in brief: as §3
# Pseudomonas aeruginosa [20] = assay: Antimicrobial activity against Pseudomonas aeruginosa ATCC 15499 after 24 hrs by broth micro serial dilution method; assay type: functional; settings: ATCC 15499, 24 h; method in brief: as §4
# HepG2 = assay: Cytotoxicity against human HepG2 cells after 24 hrs by MTT assay; assay type: functional, cell-based; method in brief: as §1
# Trichoderma viride [21] = assay: Antifungal activity against Trichoderma viride MTCC 1107 assessed as zone of inhibition at 40 uM after 48 hrs by disc diffusion method; assay type: functional; settings: MTCC 1107, 48 h, read-out: IZ; method in brief: as §2
# Salmonella typhi [22] = assay: Antimicrobial activity against Salmonella typhi ATCC 23564 assessed as diameter of inhibition zone at 20 uM after 24 hrs by Kirby -Baur disc diffusion method; assay type: functional, Salmonella enterica subsp. enterica serovar Typhi; settings: Salmonella enterica, ATCC 23564, 24 h; read-out: DIZ
# Aspergillus niger [23] = assay: Antifungal activity against Aspergillus niger MTCC 1108 assessed as zone of inhibition at 80 uM after 48 hrs by disc diffusion method; assay type: functional; settings: MTCC 1108, 48 h, read-out: IZ; method in brief: as §2
# Escherichia coli [24] = assay: Antimicrobial activity against Escherichia coli ATCC 35218 assessed as diameter of inhibition zone at 20 uM after 24 hrs by Kirby -Baur disc diffusion method; assay type: functional; settings: ATCC 35218, 24 h, read-out: DIZ; method in brief: as §3
# Bacillus cereus [25] = assay: Antimicrobial activity against Bacillus cereus MTCC 7350 assessed as diameter of inhibition zone at 80 uM after 24 hrs by Kirby -Baur disc diffusion method; assay type: functional; settings: MTCC 7350, 24 h, read-out: DIZ; method in brief: as §3
# Curvularia lunata [26] = assay: Antifungal activity against Curvularia lunata MTCC 581 after 48 hrs; assay type: functional; settings: MTCC 581, 48 h
# Curvularia lunata [27] = assay: Antifungal activity against Curvularia lunata MTCC 581 assessed as zone of inhibition at 20 uM after 48 hrs by disc diffusion method; assay type: functional; method in brief: as §2
# Staphylococcus aureus [28] = assay: Antimicrobial activity against Staphylococcus aureus ATCC 11632 after 24 hrs by broth micro serial dilution method; assay type: functional; settings: ATCC 11632, 24 h; method in brief: as §4
# HCT-116 = assay: Cytotoxicity against human HCT116 cells after 24 hrs by MTT assay; assay type: functional, cell-based; method in brief: as §1
# Escherichia coli [29] = assay: Antimicrobial activity against Escherichia coli ATCC 35218 assessed as diameter of inhibition zone at 80 uM after 24 hrs by Kirby -Baur disc diffusion method; assay type: functional; settings: ATCC 35218, 24 h, read-out: DIZ; method in brief: as §3
# Aspergillus niger [30] = assay: Antifungal activity against Aspergillus niger MTCC 1108 assessed as zone of inhibition at 40 uM after 48 hrs by disc diffusion method; assay type: functional; settings: MTCC 1108, 48 h, read-out: IZ; method in brief: as §2
# Salmonella typhi [31] = assay: Antimicrobial activity against Salmonella typhi ATCC 23564 assessed as diameter of inhibition zone at 40 uM after 24 hrs by Kirby -Baur disc diffusion method; assay type: functional, Salmonella enterica subsp. enterica serovar Typhi; settings: Salmonella enterica, ATCC 23564, 24 h; read-out: DIZ
# Curvularia lunata [32] = assay: Antifungal activity against Curvularia lunata MTCC 581 assessed as zone of inhibition at 80 uM after 48 hrs by disc diffusion method; assay type: functional; settings: MTCC 581, 48 h, read-out: IZ; method in brief: as §2
# Trichoderma viride [33] = assay: Antifungal activity against Trichoderma viride MTCC 1107 after 48 hrs; assay type: functional; settings: MTCC 1107, 48 h
# Staphylococcus aureus [34] = assay: Antimicrobial activity against Staphylococcus aureus ATCC 11632 assessed as diameter of inhibition zone at 80 uM after 24 hrs by Kirby -Baur disc diffusion method; assay type: functional; settings: ATCC 11632, 24 h, read-out: DIZ; method in brief: as §3
compound,measurement,setting,value
COc1cc(/C=C/C(O)=C/C(/C=C/c2ccc(O)c(OC)c2)=N/c2ccc(S(N)(=O)=O)cc2)ccc1O,MIC,Salmonella typhi [1],40 µM
same,MIC,Aspergillus flavus [2],inactive
same,IC50,QG-56,100 µM
same,MIC,Aspergillus niger [3],40 µM
same,zone of inhibition at 80 µM,Salmonella typhi [4],13 mm
same,inhibition in vivo at 200 mg/kg,Mus musculus,29%
same,zone of inhibition at 40 µM,Curvularia lunata [5],9 mm
same,inhibition zone (IZ),Aspergillus flavus [6],inactive
same,zone of inhibition at 40 µM,Escherichia coli [7],13 mm
same,zone of inhibition at 40 µM,Staphylococcus aureus [8],13 mm
same,diameter of the inhibition zone (DIZ),Pseudomonas aeruginosa [9],inactive
same,inhibition zone (IZ),Aspergillus niger [10],inactive
same,MIC,Escherichia coli [11],40 µM
same,diameter of the inhibition zone (DIZ),Pseudomonas aeruginosa [12],inactive
same,inhibition zone (IZ),Trichoderma viride [13],inactive
same,diameter of the inhibition zone (DIZ),Bacillus cereus [14],inactive
same,diameter of the inhibition zone (DIZ),Bacillus cereus [15],inactive
same,zone of inhibition at 80 µM,Trichoderma viride [16],11 mm
same,IC50,HeLa,100 µM
same,MIC,Bacillus cereus [17],> 80 µM
same,zone of inhibition at 80 µM,Pseudomonas aeruginosa [18],11 mm
same,zone of inhibition at 20 µM,Staphylococcus aureus [19],10 mm
same,MIC,Pseudomonas aeruginosa [20],> 80 µM
same,IC50,HepG2,50 µM
same,zone of inhibition at 40 µM,Trichoderma viride [21],10 mm
same,zone of inhibition at 20 µM,Salmonella typhi [22],9 mm
same,zone of inhibition at 80 µM,Aspergillus niger [23],11 mm
same,zone of inhibition at 20 µM,Escherichia coli [24],12 mm
same,zone of inhibition at 80 µM,Bacillus cereus [25],9 mm
same,MIC,Curvularia lunata [26],80 µM
same,inhibition zone (IZ),Curvularia lunata [27],inactive
same,MIC,Staphylococcus aureus [28],40 µM
same,IC50,HCT-116,50 µM
same,zone of inhibition at 80 µM,Escherichia coli [29],15 mm
same,zone of inhibition at 40 µM,Aspergillus niger [30],9 mm
same,zone of inhibition at 40 µM,Salmonella typhi [31],11 mm
same,zone of inhibition at 80 µM,Curvularia lunata [32],12 mm
same,MIC,Trichoderma viride [33],80 µM
same,zone of inhibition at 80 µM,Staphylococcus aureus [34],14 mm
